Screening data: PubChem BioAssay, Sanford-Burnham Center for Chemical Genomics
This is a sample that favours compounds with a hit; in the whole collection about 1.5% have one here.
APJ antagonist: blocks the human apelin receptor APJ; P35414; CHO-K1 APJ beta-arrestin complementation, luminescence; inhibition, % at 20 µM; hit rate 0.32% among 330,000; AID 2521;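 active = inhibition above about 40% at 20 µM, limit read from the data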;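 note: cells challenged with 10 nM apelin-13 agonist together with compound; plate controls were apelin-13 plus DMSO wells for no effect and DMSO wells lacking apelin-13 for full effect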
EBI2 block: blocks human EBI2 receptor beta-arrestin signaling; P32249; EBI2 beta-arrestin recruitment, luminescence, 7a,25-OHC stimulated; inhibition, % at 5 µM; hit rate 0.81% among 360,000; in the data active = inhibition above about 38%;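 note: enzyme fragment complementation signal reports receptor beta-arrestin coupling in cells; 0% = agonist plus DMSO wells and 100% = wells without agonist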
Target sequence (P32249 whole entry, looked up, the tested form may be a part): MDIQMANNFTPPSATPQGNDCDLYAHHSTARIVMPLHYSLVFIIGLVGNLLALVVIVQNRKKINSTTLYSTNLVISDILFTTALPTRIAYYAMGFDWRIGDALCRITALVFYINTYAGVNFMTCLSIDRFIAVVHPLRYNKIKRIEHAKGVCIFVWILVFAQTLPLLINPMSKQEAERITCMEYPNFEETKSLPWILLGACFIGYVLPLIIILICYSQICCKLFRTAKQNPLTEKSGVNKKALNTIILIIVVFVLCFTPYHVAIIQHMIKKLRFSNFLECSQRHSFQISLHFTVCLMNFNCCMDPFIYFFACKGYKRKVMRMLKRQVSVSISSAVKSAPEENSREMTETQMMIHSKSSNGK
CXCR6 block: blocks human CXCR6 beta-arrestin recruitment | CHO-K1 PathHunter CXCR6 beta-arrestin, luminescence | hit rate 0.36% among 360,000 | inhibition, % at 20 µM | O00574; in the data active = inhibition above about 34%, passing the limit was not always enough;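 note: antagonist mode with CXCL16 agonist at 10 nM final; 0% = 10 nM CXCL16 with DMSO and 100% = unstimulated wells without agonist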
Target sequence (O00574 whole entry, looked up): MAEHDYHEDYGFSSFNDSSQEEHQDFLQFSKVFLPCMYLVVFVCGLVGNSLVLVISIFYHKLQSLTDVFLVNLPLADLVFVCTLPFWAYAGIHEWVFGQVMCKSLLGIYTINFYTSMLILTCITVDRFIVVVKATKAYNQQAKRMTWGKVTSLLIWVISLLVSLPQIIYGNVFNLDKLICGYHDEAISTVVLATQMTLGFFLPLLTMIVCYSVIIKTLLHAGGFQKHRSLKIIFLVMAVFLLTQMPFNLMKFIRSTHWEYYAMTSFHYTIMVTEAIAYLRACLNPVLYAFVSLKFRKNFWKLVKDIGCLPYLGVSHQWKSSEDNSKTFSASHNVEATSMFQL
CCR6 antag: antagonists of human CCR6 receptor | hit rate 0.49% among 340,000 | inhibition, % at 20 µM | CHO-K1 CCR6 PathHunter beta-arrestin, luminescence, CCL20-stimulated | P51684 | AID 493098;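 active = compounds whose inhibition of the agonist-driven luminescence signal at 20 µM reaches about 50%, limit read from the data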;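 note: cells stimulated with CCL20 at 14 nM final; plate controls were DMSO with CCL20 for no effect and DMSO without agonist for full effect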
APJ agonist: agonists of human APJ apelin receptor; CHO-K1 APJ PathHunter beta-arrestin, luminescence; 0% DMSO wells, 100% apelin; P35414; activation, % at 20 µM; hit rate 0.11% among 330,000;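 active = activation more than six SD over the plate average, tested at 20 µM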;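 note: 0% = DMSO alone and 100% = apelin-13 at 10 nM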
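Assay system: CHO-K1 cells stably expressing ProLink-tagged human APJ and arrestin–beta-gal acceptor. Compound dosing: 20 µM single point, 1% DMSO. Times: 16-18 h seeding, 90 min dark compound exposure, 60 min detection. Detection: beta-gal luminescence. Evaluation: APJ–arrestin association signal. Controls: negative DMSO alone, positive Apelin-13 at 10 nM.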
EBI2 conf: EBI2 (human) antagonism, single concentration confirmation; shares compounds with EBI2 block; EBI2 beta-arrestin luminescence, 7a,25-OHC antagonism; inhibition, % at 5 µM; hit rate 29% among 2,400;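 active = inhibition of at least 50%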
EBI2 agonist: counter-screen for EBI2 antagonists: EBI2 agonist activity; shares compounds with EBI2 block; EBI2-expressing cells, agonist mode, luminescence, 60 min; 0% vehicle, 100% 7α,25-dihydroxycholesterol control; activation, % at 5 µM; 2,400 tested, under 10 active; AID 652000;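 active = activation of at least 50%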
bGal counter: counter-screen for EBI2 antagonists: E. coli beta-galactosidase inhibition; shares compounds with EBI2 block; purified beta-galactosidase, luminescent Galacton Star, 15 min; inhibition, % at 5 µM; hit rate 1% among 2,400; AID 652176;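 active = replicate-average signal at least 3 plate SD below neutral wells, shown as high inhibition, flagging enzyme-inhibiting false positives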;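 note: 0% = DMSO wells with enzyme and 100% = wells lacking enzyme; higher means stronger loss of beta-gal luminescence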
Starred values were filed as active, the others as inactive; . = no result shown.

SMILES	APJ antagonist	EBI2 block	CXCR6 block	CCR6 antag	APJ agonist	EBI2 conf	EBI2 agonist	bGal counter
Cc1cc(C(=O)c2ccccc2)cc(C)c1O	.	0.5	9.9	8.8	.	.	.	.
COc1ccc(C(=O)/C=C2\C(=O)Nc3ccc(Br)cc32)cc1	.	77.9*	35.9	21.5	.	70.1*	-0.5	-9.5
Cc1ccc2oc(=O)c3cnn(CC(=O)N(CCC(C)C)Cc4ccco4)c3c2c1	2.8	86.5*	3.2	6.5	3.1	76.2*	1.7	-1.8
CC(C)N(C)c1ncnc2c1ncn2[C@H]1CN(Cc2ccc(-c3ccccc3)cc2)C[C@@H](CO)O1	.	57.0*	-9.1	.	.	46.3	0.3	-12.9
CN(Cc1ccc(Cl)c(Cl)c1)C(=O)c1cccc(S(=O)(=O)N2CCN(Cc3ccccc3)CC2)c1	15.4	57.7*	-2.8	2.4	-3.6	28.1	0.9	6.3
CCOC(=O)c1c(C)nc(C)c(C(=O)OCC)c1-c1cccc([N+](=O)[O-])c1	.	58.9*	-3.4	.	.	34.6	0.3	7.3
COc1ccccc1N1CCN(C(=O)c2cc3cc(Cl)ccc3[nH]2)CC1	-12.3	89.4*	-8.5	-12.3	1.9	72.8*	0.1	-9.8
COc1ccc(NC(=O)C(=O)c2cn(CC(=O)N3CCCC3)c3ccccc23)cc1	-1.8	-16.0	1.8	2.2	-4.5	.	.	.
COc1ccc(C2=CC(=O)C[C@H](c3ccc(Cl)cc3)C2)cc1	16.6	49.8*	-2.9	19.6	0.0	58.8*	-2.1	-4.3
CCOC(=O)C1CCN(c2nc3ccccc3nc2C(C#N)C(=O)OCCOC)CC1 (centres undefined)	18.1	22.1	12.9	27.5	-4.6	.	.	.
COCCOc1ccc(C(F)(F)F)cc1NC(=O)COC(=O)Cc1c[nH]c2ccccc12	-0.2	82.4*	-2.3	10.8	1.8	33.6	1.4	4.3
O=C(c1ccc(Cl)nc1)N1CCN(S(=O)(=O)c2ccc(Cl)cc2)CC1	3.9	7.8	-5.2	-3.3	5.0	.	.	.
Cc1ccc2c(c1)C(=O)C(=O)N2CC(=O)OC(C)C	-3.0	5.1	9.9	18.6	-2.3	.	.	.
CC(C)n1c(O)c(/C=C2\C=Nc3ccccc32)sc1=Nc1ccccc1	9.5	57.4*	-3.7	5.7	1.1	26.1	-0.2	-13.0
COc1cccc(C(=O)Nc2ccc(NC(=O)Cc3ccccc3)cc2)c1	9.8	66.5*	-2.8	10.8	1.3	39.9	-0.4	7.6
Cc1cc(C)c(S(=O)(=O)N(CC(=O)O)CC(=O)O)c(C)c1	0.7	-4.0	-2.2	-12.0	-0.7	.	.	.
O=C1CN(C(=O)c2cccc([N+](=O)[O-])c2)CC(=O)N1	7.2	-10.7	0.3	4.9	2.9	.	.	.
O=C1C=C(c2cc3ccccc3s2)C[C@@H](c2ccc(F)cc2)C1	11.2	52.7*	-1.0	8.6	-4.6	44.5	-1.2	-8.3
CN(Cc1cccc(Cl)c1Cl)C(=O)c1cccc(S(=O)(=O)N2CCN(Cc3ccccc3)CC2)c1	-9.9	53.5*	-3.6	8.3	3.0	18.0	0.1	-14.2
FC(F)(F)Oc1ccccc1C(c1nnnn1Cc1ccccc1)N1CCN(C/C=C/c2ccccc2)CC1 (centres undefined)	.	67.1*	23.4	.	.	24.4	-0.6	5.7
O=C(CSc1ccc(Br)cc1)N1CCN(C(=O)c2ccco2)CC1	-17.5	82.5*	-7.4	3.9	-2.1	69.1*	0.3	2.1
COc1ccc(OC)c(CCNC(=O)Cn2nc(C)c3c(C)n(-c4ccccc4)nc3c2=O)c1	8.5	-9.1	-3.5	7.3	-6.9	.	.	.
CSCCC(NC(=O)COc1ccccc1)C(=O)OC(C)C(=O)Nc1ccccc1C (centres undefined)	-40.0	2.0	17.2	11.8	-3.6	.	.	.
COCC(=O)N1CCC(Oc2ccc(C(=O)N3C[C@H]4CC[C@H]3C4)cc2)CC1	22.8	-3.5	-0.1	-1.8	1.3	.	.	.
CCOC(=O)CN(C(=O)CSc1nnc(CNc2ccc(C)cc2C)o1)c1ccccc1	-8.2	45.5*	-0.3	-18.3	-1.8	21.4	-1.6	-9.6
SMILES	APJ antagonist	EBI2 block	CXCR6 block	CCR6 antag	APJ agonist	EBI2 conf	EBI2 agonist	bGal counter
COCCCNS(=O)(=O)c1ccc2[nH]c3c(c2c1)CCCCC3	-8.8	-0.6	-13.4	6.7	-0.5	.	.	.
CC(=O)c1cccc(OCC(=O)NC2CCCCCC2)c1	17.3	-6.1	2.6	2.0	-3.2	.	.	.
Cc1ccc(C)c(Cn2c(=O)n(C)c(=O)c3sccc32)c1	8.7	-5.1	1.9	17.4	-0.8	.	.	.
CCOc1ccc2nc(N/C(N)=N/C(=S)Nc3ccc(OC)cc3)nc(C)c2c1	-12.5	43.8*	15.6	18.4	-0.9	6.9	0.8	3.9
CCC(C)NC(=O)c1cc(Cl)c(NC(=O)C2=C(C)OCCS2)cc1OC (centres undefined)	7.8	25.6	2.1	2.0	-1.1	.	.	.
O=C(c1cc(-c2cccs2)on1)N1CCN(C(c2ccccc2)c2ccccc2)CC1	21.5	87.8*	10.1	14.8	-4.4	83.8*	-1.2	-9.4
Cc1cccc(NC(=O)C(C)Oc2ccc(C)nc2[N+](=O)[O-])c1 (centres undefined)	1.2	-3.5	-0.3	-8.7	-2.5	.	.	.
CC(=O)Nc1ccc(NC(=O)C(C)OC(=O)CCSc2ccccc2Cl)cc1 (centres undefined)	-4.1	-1.4	-0.1	3.5	-0.3	.	.	.
COc1ccccc1C(=O)N1CCCN(C(=O)c2ccccc2OC)CC1	6.5	-7.3	-1.1	8.6	0.9	.	.	.
O=C(COc1ccc(Br)cc1)N1CCN(S(=O)(=O)/C=C/c2ccccc2)CC1	-1.4	92.5*	-8.9	11.7	-1.5	85.6*	1.2	5.2
O=C1OCCC1Sc1nnc(-c2ccccc2Cl)n1Cc1ccccc1 (centres undefined)	4.6	53.5*	4.1	-5.1	-3.1	12.0	-0.4	-7.4
O=C(/C=C/c1cccc(F)c1)N1CCN(c2ncccn2)CC1	1.2	90.4*	-4.5	-11.8	-3.1	69.0*	1.3	-1.2
CN(C)c1ccc(/C=C/c2cccc[n+]2[O-])cc1	9.0	8.9	4.1	-1.2	-2.7	.	.	.
CCC(CC)CN1CCN=C1Nc1ccccc1	-1.5	2.9	0.3	8.3	-5.4	.	.	.
CCCCCCCC/C=C\CCCCCCCC(=O)O	22.6	-0.4	15.1	13.4	-5.7	.	.	.
CSc1ccc(/C=C/C(=O)c2ccc(NC(C)=O)cc2)cc1	1.8	80.5*	6.4	10.3	-2.1	39.8	-0.1	6.2
CC(/C=C1\SC(=S)N(NC(=O)c2ccncc2)C1=O)=C\c1ccccc1	3.4	13.7	3.3	7.1	0.8	.	.	.
